Assay results pooled from the literature.
JAK1 JH2: Tyrosine-protein kinase JAK1, JH2 (JAK1, Homo sapiens, UniProt P23458)
JAK1 JH1: Tyrosine-protein kinase JAK1, JH1 (JAK1, Homo sapiens, UniProt P23458)
JAK1: Tyrosine-protein kinase JAK1 (JAK1, Homo sapiens, UniProt P23458)

CS(=O)(=O)NCC[C@H](NC(=O)c1cncc2c1cnn2-c1ccc(F)cc1)c1ccnc(S(C)(=O)=O)c1
remaining binding (JAK1 JH2; cell-free assay, competition with immobilised ligand; 1 µM): 100%

C[C@@H]1CCN(c2nccc(-c3cnn4ncccc34)n2)C1
remaining signal (JAK1 JH1; cell-free assay; 1 µM): 82%

C=CC(=O)Nc1cc(Nc2nccc(Nc3cc(Cl)c(F)cc3C(C)(C)O)n2)c(OC)cc1N1CC[C@@H](N(C)C)C1
inhibition (JAK1; enzyme activity, inhibitor; 1 µM): 6%

CC(C)(O)[C@H]1CC[C@H](Nc2ccc3ncc(-c4cccc(C(F)(F)F)c4)n3n2)CC1
remaining activity (JAK1; enzyme activity, inhibitor; 1 µM): 82.4%

CN1CCN(c2cnc3c(C4CCN(C(=O)c5ccc(OC(F)(F)F)cc5N)CC4)ncnc3c2)CC1
remaining binding (JAK1 JH1; cell-free assay, competition with immobilised ligand; 1 µM): 100%

CN(CCCC(F)(F)F)c1nccc(-c2cnn3ncccc23)n1
remaining binding (JAK1; binding; 1 µM): 100%

CC(C)(C)c1nc(-c2cccc(NS(=O)(=O)c3c(F)cccc3F)c2F)c(-c2ccnc(N)n2)s1
remaining activity (JAK1; enzyme activity, inhibitor, radiometric; 1 µM): 84%

O=C(NCc1ncc(C(F)(F)F)cc1Cl)c1ccc2c(c1)C1(CCS(=O)(=O)CC1)[C@@H](C1CC1)N2S(=O)(=O)c1ccc(F)cc1
remaining binding (JAK1 JH2; cell-free assay, competition with immobilised ligand; 1 µM): 85%

Oc1ccc(-c2nc(-c3ccncc3)c(-c3ccc(F)cc3)[nH]2)cc1
remaining signal (JAK1; cell-free assay; 0.5 µM): 102%

COc1cc2nccc(Oc3ccc(NC(=O)c4c5n(n(-c6ccc(F)cc6)c4=O)CCCC5)cc3)c2cc1OC
inhibition (JAK1; enzyme activity, inhibitor; 0.1 µM): -5%

c1nc2c(Nc3ccc4c(c3)OCCO4)nc(Nc3ccc4c(c3)OCCO4)nc2[nH]1
activity vs control (JAK1 JH2; enzyme activity, inhibitor; 10 µM): 2.5%

CCN(CC)CCNC(=O)c1c(C)[nH]c(/C=C2\C(=O)Nc3ccc(F)cc32)c1C
remaining signal (JAK1; cell-free assay; 0.5 µM): 71.9%

Nc1ncnc2occ(-c3ccc(NC(=O)Nc4cc(C(F)(F)F)ccc4F)cc3)c12
remaining signal (JAK1 JH1; cell-free assay, inhibitor; 20 µM): 0.9%

CS(=O)(=O)N1CCCC(NC(=O)[C@H](CCC2CCCCC2)NC(=O)c2ccc(CNc3ncnc4c3nnn4-c3ccccc3)cc2)C1 (stereo partly drawn)
remaining binding (JAK1 JH2; cell-free assay, competition with immobilised ligand; 0.1 µM): 89%

CCCS(=O)(=O)Nc1ccc(F)c(C(=O)c2c[nH]c3ncc(-c4ccc(Cl)cc4)cc23)c1F
inhibition (JAK1; enzyme activity, inhibitor; 1 µM): < 20%

N[C@H]1CCN(c2nccc(-c3cnn4ncccc34)n2)C1
remaining binding (JAK1; binding; 1 µM): 60%

O=C(Nc1cnn(-c2csc(C(=O)NC3COC3)c2)c1)Nc1ccccc1Cl
remaining activity (JAK1; enzyme activity, inhibitor; 5 µM): 98.7%

c1cnn2ncc(-c3ccnc(N4CCC45COC5)n3)c2c1
remaining signal (JAK1 JH1; cell-free assay; 1 µM): 95%

Cc1ccc(C(=O)Nc2ccc(CN3CCN(C)CC3)c(C(F)(F)F)c2)cc1C#Cc1cnc2cccnn12
remaining activity (JAK1; enzyme activity, inhibitor; 23.5 nM): 86%

CS(=O)(=O)c1cc(C2(NC(=O)c3cncc4c3cnn4-c3ccc(F)cc3)CC2)ccn1
remaining binding (JAK1 JH1; cell-free assay, competition with immobilised ligand; 1 µM): 96%

CNc1cc(Oc2cc(C(=O)Nc3cc(N4CCN(C)CC4)cc(C(F)(F)F)c3)ccc2C)ncn1
inhibition (JAK1 JH2; target engagement in cells, inhibitor, chemoproteomics; Huh-7; 1 µM): -25.7%

O=C1NC(=O)c2cc(Nc3ccc(F)cc3)c(Nc3ccc(F)cc3)cc21
remaining signal (JAK1; cell-free assay; 0.5 µM): 91.5%

O=C(CSc1nc2nccnc2c(=O)n1CCc1ccccc1)Nc1nccs1
inhibition (JAK1; enzyme activity, inhibitor; 10 µM): 1%

COc1cc2ncnc(Nc3ccc(Oc4ccccc4)cc3C)c2cc1OC
inhibition (JAK1; enzyme activity, inhibitor; 1 µM): -5%

C[C@H](c1cccc(C#N)c1)n1cc(Cl)cc(C(N)=O)c1=N
remaining binding (JAK1 JH1; cell-free assay, competition with immobilised ligand; 1 µM): 57%

Cc1cnc(NC2CCOCC2)nc1-n1cnc(C(=O)NC(CN)c2cc(F)cc(Cl)c2)c1 (stereo not drawn)
remaining activity (JAK1 JH1; enzyme activity, inhibitor, radiometric; 1 µM): 93%

CC(=O)C1=C(C)N(c2cccc(C(F)(F)F)c2)C(=O)N[C@@H]1c1ccc(C#N)nc1
remaining binding (JAK1 JH1; cell-free assay, competition with immobilised ligand; 1 µM): 85.9%

CN(C)C1CCN(CC#Cc2nn(C3CCCC3)c3nc(NCc4ccccc4)ncc23)C1 (stereo not drawn)
inhibition (JAK1; enzyme activity, inhibitor, FRET; 10 µM): 2%

CN(c1nccc(-c2cnn3ncccc23)n1)C1CC1
remaining binding (JAK1; binding; 1 µM): 100%

CS(=O)(=O)N1CCCC(NC(=O)[C@H](CCC2CCCCC2)NC(=O)c2ccc(CNC(=O)c3cnc4ccccn34)cc2)C1 (stereo partly drawn)
remaining binding (JAK1 JH1; cell-free assay, competition with immobilised ligand; 0.1 µM): 64%
